# Test results: ChEMBL document CHEMBL1127024, “Synthetic and computer-assisted analysis of the structural requirements for selective, high-affinity ligand binding to diazepam-insensitive benzodiazepine receptors” (J Med Chem, 1993)
# Assays:
# Assay type in all cases: protein-complex assay
# [1] = target: GABA-A receptor; anion channel; test: Binding affinity for Diazepam insensitive (DI) isoform of the benzodiazepine (Bz) binding site on GABAA receptors
# In short: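 Adult male Sprague-Dawley rat cerebellar membranes (~100 µg; homogenised in 50 mM Tris-citrate pH 7.8, washed by repeated 20000g spins at 4 °C). Incubated 60 min at 0-4 °C, GF/B filtration, scintillation counting. Duplicate assays; Ki.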
# [2] = target: GABA-A receptor; anion channel (Rattus norvegicus) (UniProt O09028+P15431+P18506+P18508+P19969+P20236+P23574+P23576+P28471+P28473+P30191+P62813+P63079+P63138+Q91ZM7+Q9ES14); test: Ratio of binding affinity against DI Bz receptor to that of DS Bz receptor
# [3] = target: GABA-A receptor; anion channel; test: Binding affinity for Diazepam sensitive (DS) isoform of the benzodiazepine (Bz) binding site on GABAA receptors
Compound,Ki [1] [nM],Ratio [2],Ki [3] [nM]
CCOC(=O)c1ncn2c1CN(C)C(=O)c1c(F)cccc1-2,102,128,0.8
Cc1noc(-c2ncn3c2CN(Cc2ccccc2)C(=O)c2c(Cl)cccc2-3)n1,–,101,7.5
CN1Cc2c(C(=O)OC(C)(C)C)ncn2-c2ccc(Cl)cc2C1=O,–,0.4,–
CC(C)(C)OC(=O)c1ncn2c1C1CCN1C(=O)c1c(Cl)cccc1-2 (centres undefined),–,14,1.1
CCOC(=O)c1ncn2c1CN(C)C(=O)c1c(Cl)cccc1-2 [SARMAZENIL],20,100,0.2
Cc1noc(-c2ncn3c2CN(Cc2ccccc2)C(=O)c2cc(Cl)ccc2-3)n1,115,1.3,88.4
Cc1noc(-c2ncn3c2CN(Cc2ccccc2)C(=O)c2ccccc2-3)n1,> 10000,–,907
COC(=O)c1ncn2c1CN(C)C(=O)c1sccc1-2,–,58,–
CCCOC(=O)c1ncn2c1CN=C(c1ccccc1Cl)c1cc(Cl)ccc1-2,1020,539,1.9
CCOC(=O)c1ncn2c1CN(Cc1ccccc1)C(=O)c1cc(Cl)ccc1-2,10.9,0.8,13.7
CCOC(=O)c1ncn2c1CN(Cc1ccccc1)C(=O)c1ccccc1-2,112,75,1.5
CCOC(=O)c1ncn2c1C1CCCN1C(=O)c1c(Cl)cccc1-2 (centres undefined),68.8,344,0.2
CCOC(=O)c1ncn2c1[C@H]1CCCN1C(=O)c1ccccc1-2,> 1000,–,> 100
C=CCN1Cc2c(C(=O)OCC)ncn2-c2ccccc2C1=O,1130,29,39.2
O=C(OCC1CC1)c1ncn2c1C1CCCN1C(=O)c1cc(Cl)ccc1-2 (centres undefined),81,0.22,378
CCCOC(=O)c1ncn2c1CN(C)C(=O)c1cc(Cl)ccc1-2,–,1.3,–
O=C(OC1CCCCC1)c1ncn2c1C1CCCN1C(=O)c1cc(Cl)ccc1-2 (centres undefined),165,0.42,391
CCC(CC)OC(=O)c1ncn2c1CN(C)C(=O)c1cc(Cl)ccc1-2,–,4.6,–
CCCOC(=O)c1nc(C)n2c1CN=C(c1ccccc1Cl)c1cc(Cl)ccc1-2,–,–,2.2
CC(C)(C)OC(=O)c1ncn2c1C1CCN1C(=O)c1cc(F)ccc1-2 (centres undefined),16.9,9,1.8
CN1Cc2c(C(=O)OC(C)(C)C)ncn2-c2ccccc2C1=O,–,19.2,–
CCOC(=O)c1ncn2c1CN(C)C(=O)c1ccccc1-2,–,165,–

Compound,Ki [1] [nM],Ratio [2],Ki [3] [nM]
Cc1nnc2n1-c1ccc(Cl)cc1C(c1ccccc1Cl)=NC2 [TRIAZOLAM],2090,2610,0.8
CN1Cc2c(C(=O)OC(C)(C)C)ncn2-c2ccsc2C1=O,–,13,–
CCOC(=O)c1ncn2c1CN(Cc1ccccc1)C(=O)c1c(Cl)cccc1-2,20.2,51,0.4
Cc1nnc(-c2ncn3c2CN(Cc2ccccc2)C(=O)c2ccccc2-3)o1,> 10000,–,1210
CN1Cc2c(C(=O)OCC3CC3)ncn2-c2ccc(Cl)cc2C1=O,–,4.1,–
CC(C)(C)OC(=O)c1ncn2c1C1CCCN1C(=O)c1c(Br)cccc1-2 (centres undefined),10,20,0.5
O=C(OCC1CC1)c1ncn2c1C1CCN1C(=O)c1c(Cl)cccc1-2 (centres undefined),55,554,0.1
COc1cccc2c1C(=O)N1CCCC1c1c(C(=O)OC(C)(C)C)ncn1-2 (centres undefined),259,51,5.1
CC(C)OC(=O)c1ncn2c1CN(C)C(=O)c1cc(Cl)ccc1-2,–,0.8,–
CCOC(=O)c1ncn2c1CN(C)C(=O)c1ccc(Cl)cc1-2,> 10000,–,> 1000
COC(=O)c1ncn2c1CN(C)C(=O)c1ccccc1-2,1410,224,–
CCc1cccc2c1C(=O)N1CCCC1c1c(C(=O)OC(C)(C)C)ncn1-2 (centres undefined),164,164,1
CCOC(=O)c1ncn2c1CN(C)C(=O)c1cccc(Cl)c1-2,> 10000,–,> 1000
CCOC(=O)c1ncn2c1C1CCN1C(=O)c1c(Cl)cccc1-2 (centres undefined),34,170,0.2
COC(=O)c1ncn2c1CN(C)C(=O)c1cc(F)ccc1-2 [FLUMAZENIL METHYLESTER],239,77,3.1
CN1Cc2c(C(=O)OCCC(C)(C)C)ncn2-c2ccc(Cl)cc2C1=O,> 1000,–,–
CN1Cc2c(C(=O)OCC(C)(C)C)ncn2-c2ccc(Cl)cc2C1=O,–,0.67,–
CCCOC(=O)c1ncn2c1CN(C)C(=O)c1sccc1-2,–,27,–
CCOC(=O)c1ncn2c1C1CCCN1C(=O)c1cc(Cl)ccc1-2 (centres undefined),–,0.7,–
CC(C)(C)OC(=O)c1ncn2c1C1CCCN1C(=O)c1c-2ccc(F)c1Cl (centres undefined),23.6,24,1
CC(C)(C)OC(=O)c1ncn2c1C1CCCN1C(=O)c1cc(Cl)ccc1-2 (centres undefined),26.8,0.4,65.2
CCOC(=O)c1ncn2c1[C@@H]1CCCN1C(=O)c1ccccc1-2,–,50,–
